In ChEMBL document CHEMBL4513216, “Probing the Open Global Health Chemical Diversity Library for Multistage-Active Starting Points for Next-Generation Antimalarials” (ACS Infect Dis, 2020):

Experiment: Toxicity liver stage against HepG2, at 10uM
Assay type: cell-based
Set-up: test concentration 10 uM, cell line HepG2-A16-CD81EGFP
Conditions: human, HepG2-A16-CD81EGFP cells; read-out: INHIBITION
In short: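 Uninfected HepG2-A16-CD81EGFP cells, 3 × 10^3 per well, 1536-well, plated on prespotted compound at 10 μM final, parasite-free screening media added to match infected plates; puromycin 10 μM positive, DMSO 0.5% negative; run in parallel with 48 h PbLuc assay at 37 °C, 5% CO2; viability by CellTiter-Glo luminescence, normalized to controls.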

| SMILES | cytotoxicity at 10 µM |
| --- | --- |
| CCn1cnnc1Cc1nc2c([nH]1)CC(c1ccc(Cl)cc1)CNC2=O (stereo not given) | -48.9% |
| O=C(c1cscn1)N1CCC[C@]2(C[C@H](OCC3CC3)CO2)C1 | -2.86% |
| CCc1ccc(CN2C[C@H](OC)[C@H]3COC[C@H]32)o1 | 5.22% |
| Cc1n[nH]c(C2CN(C(=O)CCc3ccsc3)CCO2)n1 (stereo not given) | -5.15% |
| CC(C)N1CCN(C)C2(CCN(C(=O)c3ccnnc3)CC2)C1=O | 8.64% |
| Cc1n[nH]c(C)c1C1CCCN1C(=O)NCC(=O)NC(C)(C)C (stereo not given) | -11.7% |
| COC(=O)NCCC(=O)NC(c1ccc(Cl)cc1)C(F)(F)F (stereo not given) | 7.51% |
| CCOCc1nc2c(c(N3CCCn4nc(C)cc4C3)n1)CCNCC2 | 11.3% |
| CCOc1c(OC)cc(C=Cc2ncc(C(=O)NC)s2)cc1OC | 1.62% |
| COc1cc(C2CC(=O)NCc3nc4sccn4c32)cc(OC)c1O (stereo not given) | -0.966% |
| CCOc1ccc(Cl)c(C(=O)NC(Cc2ccccc2)C(N)=O)n1 (stereo not given) | 15.4% |
| CCc1nc(CN2CCCC2c2c(C)nn(C)c2OC)no1 (stereo not given) | -6.07% |
| COc1ccc(NC(=O)NC(C)c2nc[nH]n2)cc1 (stereo not given) | -7.71% |
| Cn1ccc2c(C(=O)NCC3(C(N)=O)CCOCC3)cccc21 | -1.21% |
| FC1(F)CCN(Cc2ccncc2)CC12CCN(c1cnccn1)C2 (stereo not given) | 3.19% |
| CN(Cc1nc(-c2cccnc2)no1)C(=O)c1c2c(nn1C)CCCC2 | 7.54% |
| CCC1COCCN1C(=O)NCc1nccn1Cc1ccccc1 (stereo not given) | -0.457% |
| Cc1noc2ncc(C(=O)N3CCCC(n4cccn4)C3)cc12 (stereo not given) | -1.39% |
| COc1ccc(F)cc1C(=O)N1CCCC(CNS(C)(=O)=O)C1 (stereo not given) | -20% |
| CC(=O)c1cn(CC(=O)N[C@H](C(=O)O)C(C)C)c2ccccc12 | -7.06% |
| O=C(NCC1CC1)C1CN(C(=O)c2ccnnc2)CC12CCOCC2 (stereo not given) | 8.21% |
| CN(CCNC(=O)c1cnc(-c2ccccc2)nc1)S(C)(=O)=O | 4.3% |

| SMILES | cytotoxicity at 10 µM |
| --- | --- |
| Cc1nc(O)cc(CCNC(=O)c2ccccc2N2CCCC2)n1 | 10.4% |
| COCc1cc(C[C@@H]2CC[C@H](O)[C@@H](CNCC(C)C)O2)no1 | 0.847% |
| CC(CNC(=O)c1ccc(Cl)cc1F)N1CCN(C)CC1 (stereo not given) | -8.56% |
| C/N=C1/c2cc3cc(OC)ccc3n2CCN1Cc1ccccc1 | 69.7% |
| CCCC(O)CN1CCC(=O)N(Cc2ccccc2)Cc2ccccc21 (stereo not given) | 5.24% |
| Cn1cc(CN2CCCC23CCN(C(=O)c2ccncc2)CC3)cn1 | -3.51% |
| CC(C)(C)C(=O)NCCc1ccn(-c2ccccc2)n1 | 1.76% |
| CC(C)n1ncc2c1NC(=O)CC21C(=O)Nc2c(Cl)ccc(Cl)c21 (stereo not given) | 1.19% |
| Cc1nn(C)c2nc(N(Cc3ccccc3)CC3CCCO3)sc12 (stereo not given) | 8.15% |
| CC(Cn1ccnc1)NS(=O)(=O)Cc1ccc(F)cc1 (stereo not given) | 5.36% |
| Cc1cccc(=O)n1CCC(=O)N1CCC2(CC1)OCCCC2O (stereo not given) | -1.95% |
| COc1cc(N2CCCC(c3nccn3Cc3cccnc3)C2)ncn1 (stereo not given) | -1.86% |
| O=C1NCCCCC1SCc1coc(-c2ccccc2)n1 (stereo not given) | 11.6% |
| O=C(c1ccncc1)N1CCC(Oc2cccc(C(F)(F)F)c2)CC1 | 14.1% |
| Cc1cc(C)n(C2CN(C(=O)c3cn4ccsc4n3)C2)n1 | 4.99% |
| CC1=N[C@@]2(CC[C@@H]3CN(C(=O)NCc4ccccc4C)C[C@@H]32)C(=O)N1 | -74.9% |
| CN1CCN([C@@H]2CCN(CC3=Cc4cc(Cl)ccc4OC3)C[C@H]2O)CC1 | -5.87% |
| Cc1ccc(-c2nc(C(=O)N3CCCCC3CNS(C)(=O)=O)cs2)cc1 (stereo not given) | -2.14% |
| CN(C)c1nc2cn(C3CC(C)(C)NC(C)(C)C3)c(=O)c-2c[nH]1 | 6.39% |
| Cc1noc([C@H]2C[C@@H]3CCN(C(=O)N(C)C)C[C@H]3O2)n1 | 2.8% |
| CC(C)CN1CC2(CCN(C(=O)C(O)c3ccccc3Cl)CC2)CC1=O (stereo not given) | 6.89% |
| CC(=O)N1CCC(c2cncc(Cl)n2)CC1 | 3.8% |

| SMILES | cytotoxicity at 10 µM |
| --- | --- |
| Cc1ccccc1CC(=O)NS(=O)(=O)c1cccc2cnccc12 | -0.601% |
| O=C(Cc1noc2ccccc12)N1CCCC1c1noc(C2CC2)n1 (stereo not given) | 61.5% |
| CS(=O)(=O)c1ccc(OCCNCc2ccc(F)cc2F)cc1 | -8.25% |
| CN(CC(N)=O)Cc1cc(Cl)cc2cccnc12 | 6.37% |
| COCCn1ccnc1C1CCCN(c2cnccn2)C1 (stereo not given) | 3.23% |
| CCN(CC)Cc1nc2c(o1)CN(C(=O)c1ccc3ncccc3c1)C2 | 6.01% |
| CN(C)C(=O)CN1C[C@H]2CC[C@@H](C1)N(C/C=C/c1ccc(F)cc1)C2 | -7.65% |
| CC(C)c1cccc(CSc2nnc(Cn3cncn3)o2)n1 | 13% |
| CC(=O)Nn1ccc2c(nnc3c(-c4ccc(F)cc4)cnn32)c1=O | 1.36% |
| O=C(c1cccc2ncccc12)N1CCCC(n2ccnc2)C1 (stereo not given) | -11.6% |
| Cc1cccc2nc(-c3nc4c([nH]3)CCCNC4=O)cn12 | 3.67% |
| Cc1nn(C)c(Cl)c1C1CCCN1CCc1ccccn1 (stereo not given) | 4.6% |
| CCCOC(=O)NCCC1CN(c2cnn(C)c(=O)c2)CCO1 (stereo not given) | 5.31% |
| Cc1cccc(-c2nccnc2C2CCCN(C)C2)c1 (stereo not given) | 0.83% |
| Cc1cc(CC(=O)NCC(O)c2ccc(OC(F)F)cc2)n[nH]1 (stereo not given) | -0.988% |
| CCOCCN1CCN(Cc2nnc(C3CC3)o2)CC1C (stereo not given) | 12.9% |
| COc1cc(C)nc(N2CCN(C(C)c3nc(C4CC4)no3)CC2)n1 (stereo not given) | 1.46% |
| CC1CCN(Cn2nc(-c3ccc(F)cc3)oc2=O)CC1 | -2.55% |
| CCc1nnc(CN2CCC3(CCC(=O)N(C4CCCC4)C3)CC2)o1 | -5.16% |
| CNc1nc(C2CCCN2)nc2c1CCN(S(=O)(=O)C1CCCCC1)C2 (stereo not given) | 9.17% |
| CCc1nnc(CN(C)C[C@@H]2CCCN3CCCC[C@H]23)o1 | 1.52% |
| CC(C)CN1C(=O)COC[C@@H]1[C@H](O)c1ccc(NC(=O)C2CC2)cc1 | 5.76% |

| SMILES | cytotoxicity at 10 µM |
| --- | --- |
| CC(C)N(C(=O)N1CCn2cncc2C1)C(C)C | -12.3% |
| CN(CC(=O)Nc1nc2c(s1)CCC2)C(=O)c1cccs1 | -10.3% |
| CCc1csc(CCNC(=O)C2CC(=O)N(C(C)C)C2)n1 (stereo not given) | -11.9% |
| C=c1ccoc1=C1NN=C(CNC2CCCN(c3cccnn3)C2)O1 (stereo not given) | -9.48% |
| CC(C)c1noc(CCC(=O)NC(C)c2nnc3n2CCCCC3)n1 (stereo not given) | -4.35% |
| CCOc1ccccc1C(CC(=O)Nc1ncc(C)s1)NC(C)=O (stereo not given) | -15.3% |
| CN(C)C(=O)Cc1ccc(NC(=O)NC2CCCC2)cc1 | -1.92% |
| Cc1cccc(NC2CCN(C(=O)Nc3ccccn3)CC2)n1 | -7.92% |
| Cc1c(C2c3nc[nH]c3CCN2CCOCc2ccccc2)cnn1C (stereo not given) | 0.838% |
| Fc1ccc(COCC2CCN(Cc3ccccn3)CC2)cc1 | -2.67% |
| c1ccc(CN2CCc3nnc(COc4ccccn4)n3CC2)nc1 | -2.1% |
| Cc1noc(C2CCC3(CCN(C(=O)c4cnccn4)CC3)O2)n1 (stereo not given) | 7.19% |
| CC(C)n1nc(Cn2cccn2)c2c1CN(C1CCOC1)C2 (stereo not given) | 6.95% |
| CCOCc1nccc(-c2ccc(OCC)c(C(=O)O)c2)n1 | 2.55% |
| CC(C)OC[C@H]1CCC[C@]12CN(S(=O)(=O)C1CC1)CCO2 | -2.51% |
| CSc1ccccc1CN1CCn2nc(CNC(=O)N(C)C)cc2C1 | 19.5% |
| Cc1nn(C)c(N(C)C)c1CNCc1cccc(Br)c1 | -7.98% |
| COc1cc(OC)cc(C2SCC(=O)Nc3ccsc32)c1 (stereo not given) | -1.16% |
| CN(C)CC(=O)N1CCC2(CC1)COCCN(Cc1ccncc1)C2 | -80.8% |
| CCN(C)C(=O)c1ccnn1-c1ccc2ccccn12 | 6.71% |
| Cc1noc(C)c1C(=O)N(C)Cc1nc(-c2ccccn2)no1 | -6.23% |
| COCCN1CCO[C@@H]2CN(C(=O)NCc3ccccc3)CC[C@@H]2C1 | 3.23% |

| SMILES | cytotoxicity at 10 µM |
| --- | --- |
| CCc1nsc(N2CCOC3(CCCC3)C2)n1 | 6.05% |
| CC(C)Cc1nc(COc2ccc(N(C)C(N)=O)cc2)no1 | 30.5% |
| CCNC(=O)[C@@H]1C[C@@H](NC(=O)Cc2ccccn2)CN1CCCSC | -6.72% |
| Cc1cccc(COC[C@@H]2CC[C@H]3[C@H](CCN3C(=O)CC3CC3)O2)n1 | -64.8% |
| CCN(C)CC(=O)N1CCC(c2cc(N3CCOCC3)nc(C)n2)CC1 | 6.9% |
| COc1cccc(CCNC(=O)c2ccc(=O)n(C)c2)c1 | -9.08% |
| O=C(NCCNc1cccnc1)C(c1cccnc1)N1CCCC1 (stereo not given) | 4.11% |
| CCc1ccc2nc(C)cc(C(=O)N[C@@H]3CNC[C@H]3O)c2c1 | -11% |
| CCCn1c(C)c(CC(=O)NC)c2c1CC(C)(C)CC2=O | -6.05% |
| CN1C(=O)CCc2cc(NC(=O)C3CCCC3)ccc21 | -9.79% |
| COc1cc(F)c(C(=O)NCc2ccon2)c(F)c1 | 2.13% |
| CCc1nc(C2CCCN(C(=O)c3ccc(OC)cc3)C2)no1 (stereo not given) | -15.6% |
| CC(C)c1sc(Cl)nc1C(=O)N1CCN(c2ccccn2)CC1 | -43.8% |
| COC(=O)CNCC1(O)CCCN(Cc2cccc(F)c2F)C1=O (stereo not given) | -6.87% |
| CN(Cc1ncnn1C1Cc2ccccc2C1)C1CCS(=O)(=O)C1 (stereo not given) | -2.14% |
| Cc1ccc2c(c1)OCCN2C(=O)c1ccc(=O)n(C)c1 | -5.88% |
| CC(C)c1nccn1C(C)C(=O)NC1CCN(S(C)(=O)=O)CC1 (stereo not given) | -2.86% |
| CCC(=O)N1CCCC(C(=O)NCc2noc(Cc3ccccc3)n2)C1 (stereo not given) | -1.15% |
| N[C@H]1CN(CCOc2ccc(F)cc2)C[C@@H]1C1CC1 | -1.93% |
| CN(C)CCOCC1CN(C(=O)c2cscn2)Cc2ccnn2C1 (stereo not given) | 3.65% |
| CCOC(C)c1nccn1Cc1cc(C)on1 (stereo not given) | 8.41% |
| Cc1ccc(CN2CC3(CCN(C(=O)Cc4ccc(Cl)cc4)C3)C2)o1 | 6.11% |
